ChEMBL document CHEMBL4229550, “An antimycobacterial pleuromutilin analogue effective against dormant bacilli” (Bioorg Med Chem, 2018)
≈ marks a conversion by molar mass, not a printed value. Calls of active or inactive are those of the source. The rule behind the calls is not given here.

Columns and labels:
Acinetobacter baumannii [1] = experiment: Antibacterial activity against Acinetobacter baumannii ATCC 19606 incubated for 24 hrs under aerobic condition by MABA; format: functional; settings: ATCC 19606 = CIP 70.34 = JCM 6841, 24 h, read-out: MIC100
Summary of the method: (§1)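 Mid-log cultures at OD 0.5 were exposed to serial dilutions under aerobic conditions at 37 °C for 24 h. Resazurin was then added from a 0.08% stock for 1 h. MIC100 was the lowest concentration where the dye stayed blue (pink means growth). Absorbance was also read at 570 and 600 nm.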

Staphylococcus aureus [2] = experiment: Antibacterial activity against Staphylococcus aureus BAA 1683 incubated for 24 hrs under aerobic condition by MABA; format: functional; settings: BAA 1683, 24 h, read-out: MIC100; summary of the method: as §1
Staphylococcus aureus [3] = experiment: Antibacterial activity against Staphylococcus aureus BAA 2094 incubated for 24 hrs under aerobic condition by MABA; format: functional; settings: BAA 2094, 24 h, read-out: MIC100
Summary of the method: (§2)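 Resazurin was then added from a 0.08% stock for 1 h. MIC100 was the lowest concentration where the dye stayed blue (pink means growth). Absorbance was also read at 570 and 600 nm.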

Escherichia coli [4] = experiment: Inhibition of protein translation/transcription in Escherichia coli S30 cell extract at 0.5 ug/ml using circular DNA with pBESTluc after 60 mins by luciferase reporter gene assay; format: functional
Summary of the method: (§3)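 Coupled transcription/translation used E. coli S30 extract, amino acid mix and premix, with the pBESTluc template carrying firefly luciferase under the tac promoter. Compounds were added in DMSO and reactions were started with DNA. Incubation was 60 min at 37 °C, stopped on ice, and luciferase was read after adding assay substrate.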

Klebsiella pneumoniae [5] = experiment: Antibacterial activity against Klebsiella pneumoniae ATCC 12019 incubated for 24 hrs under aerobic condition by MABA; format: functional; settings: ATCC 12019, 24 h, read-out: MIC100; summary of the method: as §1
Enterococcus faecalis [6] = experiment: Bactericidal activity against Enterococcus faecalis ATCC 349 incubated for 24 hrs under aerobic condition by MABA; format: functional; settings: ATCC 349, 24 h
[7] = test system: Mycobacterium tuberculosis; experiment: Bactericidal activity against Mycobacterium tuberculosis H37Rv at 2 times MIC measured every 24 hrs up to 12 days by time kill assay relative to control; format: functional
Summary of the method: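 Mid-log H37Rv (OD 0.5) is diluted to OD 0.25 and exposed at MIC, 2×MIC or 4×MIC. Every 24 h cultures are diluted 10- to 10,000-fold and plated on 7H10/OADC agar. Plates are incubated 15 days at 37 °C before colony counts.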

Staphylococcus aureus [8] = experiment: Antibacterial activity against Staphylococcus aureus ATCC 25923 incubated for 24 hrs under aerobic condition by MABA; format: functional; settings: ATCC 25923, 24 h, read-out: MIC100; summary of the method: as §1
[9] = Selectivity index, ratio of IC50 for African green monkey Vero cells to MIC100 for replicating Mycobacterium tuberculosis H37Rv by MABA; format: toxicity; settings: read-out: Selectivity Index
Summary of the method: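 Vero cells are cultured in EMEM with 10% FBS and exposed for 72 h to 0.78–200 µg/mL. Medium is switched to phenol-red-free EMEM, MTT is added, and formazan is read at 570 nm to give IC50. The selectivity index is Vero IC50 divided by the MABA MIC.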

Klebsiella pneumoniae [10] = experiment: Bactericidal activity against Klebsiella pneumoniae ATCC 12019 incubated for 24 hrs under aerobic condition by MABA; format: functional; settings: ATCC 12019, 24 h
Staphylococcus aureus [11] = experiment: Antibacterial activity against Staphylococcus aureus incubated for 24 hrs under aerobic condition by MABA; format: functional; settings: read-out: MIC100; summary of the method: as §2
Staphylococcus aureus [12] = experiment: Antibacterial activity against Staphylococcus aureus BAA 44 incubated for 24 hrs under aerobic condition by MABA; format: functional; settings: BAA 44, 24 h, read-out: MIC100; summary of the method: as §1
Staphylococcus aureus [13] = experiment: Bactericidal activity against Staphylococcus aureus BAA 1683 incubated for 24 hrs under aerobic condition by MABA; format: functional; settings: BAA 1683, 24 h
Bacillus subtilis [14] = experiment: Bactericidal activity against Bacillus subtilis ATCC 6051 incubated for 24 hrs under aerobic condition by MABA; format: functional; settings: ATCC 6051, 24 h
Enterococcus faecalis [15] = experiment: Bactericidal activity against Enterococcus faecalis ATCC 19433 incubated for 24 hrs under aerobic condition by MABA; format: functional; settings: ATCC 19433, 24 h
Streptococcus pneumoniae [16] = experiment: Antibacterial activity against Streptococcus pneumoniae ATCC 6301 incubated for 24 hrs under aerobic condition by MABA; format: functional; settings: ATCC 6301, 24 h, read-out: MIC100; summary of the method: as §1
Staphylococcus aureus [17] = experiment: Bactericidal activity against Staphylococcus aureus ATCC 25923 incubated for 24 hrs under aerobic condition by MABA; format: functional; settings: ATCC 25923, 24 h
[18] = Half life in Sprague-Dawley rat liver microsomes at 500 ng/ml preincubated for 5 mins followed by NADPH addition by C-MS/MS analysis; format: ADME, microsome
Staphylococcus aureus [19] = experiment: Bactericidal activity against Staphylococcus aureus BAA 44 incubated for 24 hrs under aerobic condition by MABA; format: functional; settings: BAA 44, 24 h
Streptococcus salivarius [20] = experiment: Antibacterial activity against Streptococcus salivarius […] incubated for 24 hrs under aerobic condition by MABA; format: functional; settings: read-out: MIC100; summary of the method: as §2
[21] = test system: Mycolicibacterium smegmatis; experiment: Bactericidal activity against Mycobacterium smegmatis ATCC 607 incubated for 48 hrs under aerobic condition by MABA; format: functional; settings: ATCC 607, 48 h
Escherichia coli [22] = experiment: Bactericidal activity against Escherichia coli ATCC 10798 incubated for 24 hrs under aerobic condition by MABA; format: functional; settings: ATCC 10798, 24 h
[23] = test system: Mycobacterium tuberculosis; experiment: Bactericidal activity against replicating Mycobacterium tuberculosis H37Rv incubated for 15 days under aerobic condition by MABA; format: functional; settings: 360 h
Summary of the method: (§4)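 Mtb H37Rv grown in 7H9/OADC at 37 °C with shaking to OD600 0.5. The 0.5-OD culture is exposed aerobically to serial dilutions for 15 days at 37 °C. Resazurin (0.02% stock) is then added for 4 h at 37 °C with shaking.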

Vero = experiment: Cytotoxicity against African green monkey Vero cells assessed as reduction in cell viability after 72 hrs by MTT assay; format: cell-based; settings: Chlorocebus sabaeus
Summary of the method: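 Vero cells were grown in complete EMEM with 10% FBS and exposed for 72 h to 0.78–200 µg/mL. The medium was then swapped for phenol-red-free EMEM and MTT was added. Formazan absorbance was read at 570 nm to give IC50.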

Staphylococcus aureus [24] = experiment: Bactericidal activity against Staphylococcus aureus incubated for 24 hrs under aerobic condition by MABA; format: functional
Streptococcus salivarius [25] = experiment: Bactericidal activity against Streptococcus salivarius ATCC 6301 incubated for 24 hrs under aerobic condition by MABA; format: functional; settings: ATCC 6301, 24 h
Acinetobacter baumannii [26] = experiment: Bactericidal activity against Acinetobacter baumannii ATCC 19606 incubated for 24 hrs under aerobic condition by MABA; format: functional; settings: ATCC 19606 = CIP 70.34 = JCM 6841, 24 h
[27] = test system: Mycobacterium tuberculosis; experiment: Antibacterial activity against Mycobacterium tuberculosis; format: functional; settings: read-out: MIC100; summary of the method: as §4
Staphylococcus aureus [28] = experiment: Bactericidal activity against Staphylococcus aureus BAA 2094 incubated for 24 hrs under aerobic condition by MABA; format: functional; settings: BAA 2094, 24 h
Escherichia coli [29] = experiment: Antibacterial activity against Escherichia coli ATCC 10798 incubated for 24 hrs under aerobic condition by MABA; format: functional; settings: ATCC 10798, 24 h, read-out: MIC100; summary of the method: as §1
Clostridioides difficile = experiment: Bactericidal activity against Clostridium difficile ATCC 700057 incubated for 24 hrs […] by MABA; format: functional; settings: ATCC 700057, 24 h
[30] = test system: Mycobacterium tuberculosis; experiment: Antibacterial activity against replicating Mycobacterium tuberculosis H37Rv incubated for 15 days under aerobic condition by MABA; format: functional; settings: 360 h, read-out: MIC100; summary of the method: as §4
Bacillus subtilis [31] = experiment: Antibacterial activity against Bacillus subtilis ATCC 6051 incubated for 24 hrs under aerobic condition by MABA; format: functional; settings: ATCC 6051, 24 h, read-out: MIC100; summary of the method: as §1
Escherichia coli [32] = experiment: Inhibition of protein translation/transcription in Escherichia coli S30 cell extract at 0.1 ug/ml using circular DNA with pBESTluc after 60 mins by luciferase reporter gene assay; format: functional; summary of the method: as §3
[33] = test system: Mycolicibacterium smegmatis; experiment: Antibacterial activity against Mycobacterium smegmatis ATCC 607 incubated for 48 hrs under aerobic condition by MABA; format: functional; settings: ATCC 607, 48 h, read-out: MIC100
Summary of the method: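 Mid-log culture at OD 0.5 was incubated with serial dilutions aerobically at 37 °C for 48 h. Resazurin was then added from a 0.08% stock for 1 h. MIC100 was the lowest concentration that stayed blue; absorbance was also read at 570/600 nm.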

Enterococcus faecalis [34] = experiment: Antibacterial activity against Enterococcus faecalis ATCC 349 incubated for 24 hrs under aerobic condition by MABA; format: functional; settings: ATCC 349, 24 h, read-out: MIC100; summary of the method: as §1
Erythrocyte = experiment: Hemolytic activity in sheep erythrocytes after 2 hrs; format: ADME, cell-based; settings: Ovis aries
Summary of the method: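 Washed heparinized sheep erythrocytes at 3% in buffer pH 7.4 were treated with 2–200 µg/mL for 2 h at 37 °C with gentle shaking. Triton X-100 (0.01–1%) was the positive control and PEG:H2O diluent the negative control. Released hemoglobin was read at OD540 and % hemolysis calculated against both controls.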

Enterococcus faecalis [35] = experiment: Antibacterial activity against Enterococcus faecalis ATCC 19433 incubated for 24 hrs under aerobic condition by MABA; format: functional; settings: ATCC 19433, 24 h, read-out: MIC100; summary of the method: as §1
Streptococcus pneumoniae [36] = experiment: Bactericidal activity against Streptococcus pneumoniae ATCC 6301 incubated for 24 hrs under aerobic condition by MABA; format: functional; settings: ATCC 6301, 24 h

`CC[C@]1(C)C[C@@H](OC(=O)CSC(C)(C)CNC(=O)[C@H](N)CC(C)C)[C@]2(C)[C@H](C)CC[C@]3(CCC(=O)[C@H]32)[C@@H](C)[C@@H]1O` showed an MIC (Acinetobacter baumannii [1]) of 9.38 µg/mL (≈ 16.1 µM), an MIC (Staphylococcus aureus [2]) of over 25 µg/mL and an MIC (Staphylococcus aureus [3]) of over 25 µg/mL. For the same compound, the inhibition (Escherichia coli [4]) was “Active”, the MIC (Klebsiella pneumoniae [5]) was 25 µg/mL (≈ 43 µM) and the MBC (Enterococcus faecalis [6]) was over 25 µg/mL. For the same compound, the Activity [7] was 100%, the MIC (Staphylococcus aureus [8]) was over 25 µg/mL and the selectivity ratio [9] was 32. It also gave an MBC (Klebsiella pneumoniae [10]) of over 25 µg/mL, an MIC (Staphylococcus aureus [11]) of 0.4 µg/mL (≈ 0.689 µM) and an MIC (Staphylococcus aureus [12]) of over 25 µg/mL. The MBC (Staphylococcus aureus [13]) was over 25 µg/mL, the MBC (Bacillus subtilis [14]) was 25 µg/mL (≈ 43 µM) and the MBC (Enterococcus faecalis [15]) was 25 µg/mL (≈ 43 µM). The MIC (Streptococcus pneumoniae [16]) was 25 µg/mL (≈ 43 µM), the MBC (Staphylococcus aureus [17]) was over 25 µg/mL and the t1/2 [18] was under 5 min. For the same compound, the MBC (Staphylococcus aureus [19]) was over 25 µg/mL, the MIC (Streptococcus salivarius [20]) was 0.4 µg/mL (≈ 0.689 µM) and the MBC [21] was 25 µg/mL (≈ 43 µM). For the same compound, the MBC (Escherichia coli [22]) was over 25 µg/mL, the MBC [23] was 0.77 µg/mL (≈ 1.33 µM) and the IC50 (Vero) was 25 µg/mL (≈ 43 µM). For the same compound, the MBC (Staphylococcus aureus [24]) was 0.8 µg/mL (≈ 1.38 µM), the MBC (Streptococcus salivarius [25]) was over 25 µg/mL and the MBC (Acinetobacter baumannii [26]) was 12.5 µg/mL (≈ 21.5 µM). It also gave an MIC [27] of under 6.25 µg/mL, an MBC (Staphylococcus aureus [28]) of over 25 µg/mL and an MIC (Escherichia coli [29]) of 12.5 µg/mL (≈ 21.5 µM). The MBC (Clostridioides difficile) was 1.56 µg/mL (≈ 2.69 µM), the MIC [30] was 0.78 µg/mL (≈ 1.34 µM) and the MIC (Bacillus subtilis [31]) was 12.5 µg/mL (≈ 21.5 µM). For the same compound, the inhibition (Escherichia coli [32]) was “Active”, the MIC [33] was 6.25 µg/mL (≈ 10.8 µM) and the MIC (Enterococcus faecalis [34]) was over 25 µg/mL. It also gave an IC50 (Erythrocyte) of over 200 µM, an MIC (Enterococcus faecalis [35]) of 12.5 µg/mL (≈ 21.5 µM) and an MBC (Streptococcus pneumoniae [36]) of over 25 µg/mL.
